Screening data: PubChem BioAssay, several laboratories
CYP2C19 inh: blockers of cytochrome P450 2C19 activity – biochemical, luminescence, ADME assay, primary screen; 96,000 tested, 21% active; CYP2C19 Supersomes, luciferin-H EGE luminescence, 30 min; P33261; inhibition, % at 5 µM;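 active = CYP2C19 inhibition above a set limit at 5 µM in the primary screen, cut at about 50% in these data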;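 also: plate controls were negative control wells for no effect and 2.5 mM tranylcypromine positive control for full effect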
CYP2C19 act: human CYP2C19 activators, primary screen, biochemical, luminescence; activation factor at 5 µM; Cytochrome P450 2C19 (Homo sapiens), P33261; 96,000 tested, under 10 active; recombinant CYP2C19, luciferin-H EGE luminescence; active compounds read high; 0 = fully inhibited enzyme, 1 = untreated enzyme;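 active = activation factor of at least 2 at 5 µM in the primary screen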;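 also: 0 = wells with 2.5 mM tranylcypromine and 1 = vehicle-only wells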
Cav32 inh: Cav3.2 calcium influx blockers – cell-based, Fluo-4 calcium fluorescence, FDSS, MLSMR library, primary screen | 100,000 tested, 4% active | B-score at 10 µM | Voltage-dependent T-type calcium channel subunit alpha-1H (Homo sapiens), O95180 | Cav3.2-expressing cells; active compounds read low;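 active = single-dose well whose peak fluorescence ratio is a statistical outlier from its plate by either plate-standardised score or position-corrected B-score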
CYP2C9 activ: human CYP2C9 activators, primary screen, biochemical, luminescence | AID 1024, 2008 | Cytochrome P450 2C9 (Homo sapiens), P11712 | activation factor at 5 µM | 96,000 tested, 1.4% active | recombinant CYP2C9, luciferin-H conversion; active compounds read high; factor 1 = untreated enzyme, 0 = blocked;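 active = activation factor of 2 or more for CYP2C9 at a 5 µM dose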;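 also: 0 = sulfaphenazole-blocked wells and 1 = vehicle-only wells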
CYP2C9 inh: blockers of cytochrome P450 2C9 activity – biochemical, luminescence, ADME assay, primary screen | CYP2C9 Supersomes, luciferin-H conversion | inhibition, % at 5 µM | 96,000 tested, 20% active | AID 777, 2007;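 active = blocking of liver enzyme CYP2C9 beyond about 50% at 5 µM, limit read from the data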
HIV Rev-RRE inh: HIV-1 Rev-RRE binding inhibitors, primary screen, biochemical, FRET, protein-RNA interaction; P05866; Rev peptide-RRE RNA binding; inhibition, % at 8 µM; 97,000 tested, 0.79% active; AID 704, 2007;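 active = inhibition above the screen-wide mean plus 3 SD, cut at about 35% in these data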;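 also: 0% = median DMSO wells and 100% = median Neomycin B control wells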
Target sequence (P05866 whole entry, looked up): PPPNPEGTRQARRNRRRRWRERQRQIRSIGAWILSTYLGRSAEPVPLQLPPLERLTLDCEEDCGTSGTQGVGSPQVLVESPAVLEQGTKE
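System: Cy5-labelled duplex RRE RNA binding fluorescein-labelled HIV Rev peptide; Signal: fluorescein-to-Cy5 FRET, 480 nm excitation; Also added: labelled Rev peptide; Compound: one concentration, 8 µM nominal; Buffer or medium: HEPES pH 7.5 salt buffer with EDTA; Read-out: % inhibition of FRET ratio versus controls; Schedule: 5 min preincubation and 15 min binding, 25 °C.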
* = called active by the depositor; [ ] = remark or other dose. The list is not random: actives were taken first. Their share in the collection is about 27%.

Results for CSc1ccc(S(=O)(=O)Nc2ccc(F)cc2)cc1 ?
CYP2C19 inh: 100*; CYP2C19 act: 0; Cav32 inh: -5.1*; CYP2C9 activ: 0.1; CYP2C9 inh: 92*; HIV Rev-RRE inh: 5

How did NC(=O)c1oc2ccccc2c1NC(=O)c1ccccc1 do in these assays?
CYP2C19 inh: 22; CYP2C19 act: 0.8; Cav32 inh: 0.87; CYP2C9 activ: 3.8*; CYP2C9 inh: -280; HIV Rev-RRE inh: -1

What do the screens show for `O=C(CSc1nnnn1-c1ccc(Cl)cc1)NC(=O)Nc1ccc2c(c1)OCCO2`?
Cav32 inh: 0.99; HIV Rev-RRE inh: 9

How did Cc1nn2c3c(cnc2c1-c1ccccc1)C(=O)CC(c1ccccc1)C3 (configuration not stated) do in these assays?
CYP2C19 inh: 36; CYP2C19 act: 0.6; Cav32 inh: 0.057; CYP2C9 activ: 0.5; CYP2C9 inh: 54*; HIV Rev-RRE inh: 3

How did CCOc1ccc(NC(=O)CN2CCN(C3c4ccccc4-c4ccccc43)CC2)cc1 do in these assays?
Cav32 inh: -2.4; HIV Rev-RRE inh: -1

Results for CC(C)(C)P(=O)(CO)c1ccccc1 (configuration not stated) ?
CYP2C19 inh: -2; CYP2C19 act: 1; Cav32 inh: 0.66; CYP2C9 activ: 1; CYP2C9 inh: 0; HIV Rev-RRE inh: 6

How did CCOCCn1c(-c2ccc(OC)cc2)nc2ccccc21 do in these assays?
CYP2C19 inh: 26; CYP2C19 act: 0.7; Cav32 inh: -0.79; CYP2C9 activ: 0.7; CYP2C9 inh: 34; HIV Rev-RRE inh: 2

How did COC(=O)c1ccccc1NC(=O)CSc1ccc(C)cc1 do in these assays?
Cav32 inh: -1.9; HIV Rev-RRE inh: 18

How did O=C(COc1ccc(-c2ccccc2)cc1)N1CCN(S(=O)(=O)Cc2ccccc2)CC1 do in these assays?
CYP2C19 inh: 29; CYP2C19 act: 0.7; Cav32 inh: -0.098; CYP2C9 activ: 0.5; CYP2C9 inh: 53*; HIV Rev-RRE inh: 8

How did COc1ccc(Cl)cc1C(=O)NC(=S)Nc1cc(-c2nc3ccccc3[nH]2)ccc1C do in these assays?
Cav32 inh: -4.8*; HIV Rev-RRE inh: -2

How did COc1ccccc1N1CCN(C(=O)CSc2nnc(NC(=O)C3CC3)s2)CC1 do in these assays?
CYP2C19 inh: 33; CYP2C19 act: 0.7; Cav32 inh: 1.4; CYP2C9 activ: 0.2; CYP2C9 inh: 82*; HIV Rev-RRE inh: 11

Results for O=C(CCSc1ccc(Cl)cc1)N1CCN(c2ncccn2)CC1 ?
CYP2C19 inh: 25; CYP2C19 act: 0.7; Cav32 inh: -4.7*; CYP2C9 activ: 0.4; CYP2C9 inh: 65*; HIV Rev-RRE inh: 4

What do the screens show for `O=C(CCCc1ccccc1)Nc1cccc2c1CCCC2`?
CYP2C19 inh: -1; CYP2C19 act: 1; Cav32 inh: 0.035; CYP2C9 activ: 2.6*; CYP2C9 inh: -157; HIV Rev-RRE inh: -1

What do the screens show for `COc1ccccc1NC(=O)CN1CCN(c2ccccc2F)CC1`?
CYP2C19 inh: 88*; CYP2C19 act: 0.1; Cav32 inh: -0.9; CYP2C9 activ: 0.3; CYP2C9 inh: 66*; HIV Rev-RRE inh: 3

How did Cc1cc(C)cc(N(C(=O)Cc2cccs2)C(C(=O)NC2CCCCC2)c2ccccn2)c1 (configuration not stated) do in these assays?
CYP2C19 inh: 11; CYP2C19 act: 0.9; Cav32 inh: -5.3*; CYP2C9 activ: 0.9; CYP2C9 inh: 12; HIV Rev-RRE inh: 3

Results for NC(=O)CCn1c(=O)oc2ccccc21 ?
CYP2C19 inh: -15; CYP2C19 act: 1.2; Cav32 inh: 0.54; CYP2C9 activ: 1.1; CYP2C9 inh: -13; HIV Rev-RRE inh: 4
